In publication PMC9102048 (RSC Advances, 2022):
Like-named read-outs stand apart in the source and are kept apart here.

What was measured:
[1] = tested on: NIH3T3 cells; test: CCK8 anti-proliferative assay, mouse fibroblast cell line; type: cell-based; conditions: for IC50: CCK8; for inhibition at 500 µM: NIH3T3, read-out: Inhibition% @ 0.5 mM; for inhibition at 1000 µM: NIH3T3, read-out: Inhibition% @ 1 mM; for proliferation (fixed cell morphology): NHI3T3, 0.050 mM for 24 h
Method in brief: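 NIH3T3 cells in F12K/DMEM with 10% heat-inactivated FBS and penicillin/streptomycin. Log-phase cells seeded at 5 × 10^3 cells/well for 24 h, then exposed to a range of test-compound concentrations for 72 h. Single-point inhibition taken at 1 mM and 0.5 mM. CCK8 added for 1–4 h; absorbance read at 450 nm. IC50 by curve fitting; mean (±SD) of ≥3 independent determinations.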

[2] = tested on: E-cadherin; test: Immunofluorescence, E-cadherin expression; type: cell-based, mouse; conditions: NHI3T3 cells, TGF-β1 (10 ng mL^−1) and 9d (50 μM)
[3] = tested on: KM mice; test: Acute toxicity experiment and histopathologic examination; type: in vivo; conditions: caudal vein injection, 100/150/300 mg kg^−1
[4] = Solubility in water; type: physicochemical; conditions: compared with 11a and 11b
[5] = tested on: α-SMA; test: Immunofluorescence, α-SMA expression; type: cell-based, mouse; conditions: NHI3T3 cells, TGF-β1 (10 ng mL^−1) and 9d (50 μM)
Method in brief: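 NIH3T3 cells grown on coverslips and co-treated with TGF-β1 (10 ng mL−1) and test compound (50 μM) for 24 h. Fixed in 4% paraformaldehyde, then incubated with primary anti-α-SMA overnight at 4 °C. Detected with FITC-conjugated anti-rabbit IgG; nuclei stained with DAPI. Imaged by confocal microscopy; two technical replicates, three biological repeats.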

[6] = tested on: HFL1; test: CCK8 antiproliferative assay, human fibroblast cell line; type: cell-based; conditions: for proliferation (fixed cell morphology): HFL1, 0.050 mM for 24 h; for IC50: Homo sapiens, HFL1
Method in brief: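 HFL1 human fibroblasts grown in F12K/DMEM with 10% heat-inactivated FBS and penicillin/streptomycin. Cells treated with test compound for 48 h, and viability read by CCK8 absorbance at 450 nm. Curve fitting gave IC50. For morphology, cells were treated for 24 h, fixed, and imaged by light microscopy with a 10× objective.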

[7] = tested on: NHI3T3 cells; test: Transwell / cell migration assay; type: cell-based, mouse
[8] = clinical trials, after administration of pirfenidone; cited from earlier work
[9] = tested on: NIH3T3 cells; conditions: pirfenidone, reported in the literature; cited from earlier work
[10] = Mus musculus, NIH3T3, NIH3T3 cells, averages ±SD of at least three determinations
[11] = Mus musculus, NIH3T3, NIH3T3 cells

Molecule	IC50 [1, 10]	inhibition at 500 µM ([1]; Mus musculus)	inhibition at 1000 µM ([1]; Mus musculus)	further results
CN1CCN(CC(=O)Nc2ccc(-n3cc(C(F)(F)F)ccc3=O)cc2)CC1 [Compound 5a, 2-(4-Methylpiperazin-1-yl)-N-(4-(2-oxo-5-(trifluoromethyl)pyridin-1(2H)-yl)phenyl)acetamide]	341 ± 7.3 µM	51.8%	62.4%	–
CC(=O)N(C(C)=O)c1ccc(Cn2cc(C)ccc2=O)cc1 [Compound 9d, N-Acetyl-N-(4-((5-methyl-2-oxopyridin-1(2H)-yl)methyl)phenyl)acetamide]	69.1 ± 2.7 µM	88.4%	98.7%	expression of E-cadherin [2]: reversed after 9d treatment, higher than the control group; histopathology (H&E) of liver, kidney, heart, spleen [3]: no pathological abnormalities such as inflammation, injury and necrosis; solubility in water [4]: good solubility in water; expression of α-SMA [5]: decreased; proliferation (fixed cell morphology) [6]: effectively inhibited; IC50 [6]: 35 µM; IC50 [1, 11]: 69 µM; proliferation (fixed cell morphology) [1]: effectively inhibited; times the anti-fibrosis activity of pirfenidone ([1]; relative to pirfenidone IC50 2.75 mM): more than 40 times; 3T3 cell migration (transwell) ([7]; 9d 50 μM): markedly inhibited; cell migration OD value ([7]; 9d + TGF-β1, OD value of the control is 1.0, TGF-β1 alone about 1.7): about 0.8; cell migration OD value ([7]; 9d alone, 50 μM, OD value of the control is 1.0): about 0.35
CC(=O)Nc1ccc(-n2cc(C)ccc2=O)cc1 [Compound 4b, N-(4-(5-Methyl-2-oxopyridin-1(2H)-yl)phenyl)acetamide]	> 1000 µM	1.3%	25.7%	–
1-Benzyl-5-(trifluoromethyl)pyridin-2(1H)-one [Compound 7a]	–	–	–	Inhibition% @ 0.5 mM ([1]; NIH3T3 cells, CCK8, 0.5 mM): 20.58%; Inhibition% @ 1 mM ([1]; NIH3T3 cells, CCK8, 1 mM): 40.95%; IC50 ([1]; NIH3T3 cells, averages ±SD of at least three determinations): > 500 µM
Cc1ccc(=O)n(-c2ccc(NC(=O)[C@@H](C)N(C)C)cc2)c1 [Compound 5c, (R)-2-(Dimethylamino)-N-(4-(5-methyl-2-oxopyridin-1(2H)-yl)phenyl)propanamide]	490.2 ± 2.7 µM	26.8%	52.9%	IC50 [1, 11]: 490 µM
CN(C)CC(=O)Nc1ccc(-n2cc(C(F)(F)F)ccc2=O)cc1 [Compound 5b, 2-(Dimethylamino)-N-(4-(2-oxo-5-(trifluoromethyl)pyridin-1(2H)-yl)phenyl)acetamide]	> 500 µM	34.2%	45.8%	–
CN(C)CC(=O)Nc1ccc(Cn2cc(C(F)(F)F)ccc2=O)cc1 [Compound 10d, 2-(Dimethylamino)-N-(4-((2-oxo-5-(trifluoromethyl)pyridin-1(2H)-yl)methyl)phenyl)acetamide]	273.1 ± 1.5 µM	52.4%	71.3%	–
CC(=O)N(C)c1ccc(Cn2cc(C(F)(F)F)ccc2=O)cc1 [Compound 11a, N-Methyl-N-(4-((2-oxo-5-(trifluoromethyl)pyridin-1(2H)-yl)methyl)phenyl)acetamide]	146 ± 5.5 µM	67.9%	78.5%	–
CC(=O)N(C(C)=O)c1ccc(Cn2cc(C(F)(F)F)ccc2=O)cc1 [Compound 9b, N-Acetyl-N-(4-((2-oxo-5-(trifluoromethyl)pyridin-1(2H)-yl)methyl)phenyl)acetamide]	87.5 ± 0.7 µM	80.6%	90.5%	solubility in water [4]: good solubility in water; proliferation (fixed cell morphology) [6]: effectively inhibited; IC50 [6]: 48 µM; IC50 [1, 11]: 87 µM; proliferation (fixed cell morphology) [1]: effectively inhibited
CC(=O)Nc1ccc(-n2cc(C(F)(F)F)ccc2=O)cc1 [Compound 4a, N-(4-(2-oxo-5-(Trifluoromethyl)pyridin-1(2H)-yl)phenyl)acetamide]	> 1000 µM	10.4%	32.6%	–
CC(=O)Nc1ccc(Cn2cc(C)ccc2=O)cc1 [Compound 9c, N-(4-((5-Methyl-2-oxopyridin-1(2H)-yl)methyl)phenyl)acetamide]	113 ± 1.9 µM	72.5%	89%	–
CN1CCN(CC(=O)Nc2ccc(Cn3cc(C(F)(F)F)ccc3=O)cc2)CC1 [Compound 10a, 2-(4-Methylpiperazin-1-yl)-N-(4-((2-oxo-5-(trifluoromethyl)pyridin-1(2H)-yl)methyl)phenyl)acetamide]	246.3 ± 1.8 µM	66.5%	87.7%	–
TGF-β1: recombinant TGF-β1, key fibrogenic factor used to induce epithelial–mesenchymal transition and cell migration [reference compound]	–	–	–	cell migration OD value ([7]; TGF-β1 alone, OD value of the control is 1.0): about 1.7
CC(=O)Nc1ccc(Cn2cc(C(F)(F)F)ccc2=O)cc1 [Compound 9a, N-(4-((2-oxo-5-(Trifluoromethyl)pyridin-1(2H)-yl)methyl)phenyl)acetamide]	132 ± 2.3 µM	68.4%	86.2%	–
CC(=O)N(C)c1ccc(Cn2cc(C)ccc2=O)cc1 [Compound 11b, N-Methyl-N-(4-((5-methyl-2-oxopyridin-1(2H)-yl)methyl)phenyl)acetamide]	140 ± 9.8 µM	66.7%	79.4%	–
Cc1ccc(=O)n(-c2ccccc2)c1 [pirfenidone, 5-methyl-1-phenyl-2[1H]-pyridone, reference compound]	> 1000 µM	17.9%	35.7%	incidence of photo-sensitivity [8]: 51.7%; IC50 [9]: 2750 µM
